The source made the active and inactive calls. The calls are words filed in the database; no cut-off is given here.
Experiments:
Vero [1] = assay: Cytotoxicity against african green monkey Vero cells; format: cell-based; details: chlorocebus sabaeus
How it was run: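 Cytotoxicity assay with doxorubicin and 5-fluorouracil as positive controls and DMSO as the vehicle (negative) control.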

Plasmodium falciparum [2] = assay: Antiplasmodial activity against Plasmodium falciparum D6; format: functional, organism-based
Plasmodium falciparum [3] = assay: Antiplasmodial activity against Plasmodium falciparum W2; format: functional, organism-based
Staphylococcus aureus [4] = assay: Antibacterial activity against Staphylococcus aureus ATCC 6535 by antimicrobial susceptibility test; format: functional, organism-based
How it was run: (§1)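 Modified 96-well microplate broth assay run on purified compounds, giving IC50 and MIC values, against ATCC strains C. albicans 90028, C. neoformans 90113, and S. aureus 6535 and 33591. Amphotericin B and rifampin served as positive controls, with DMSO as the negative control.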

Staphylococcus aureus [5] = assay: Antibacterial activity against Staphylococcus aureus ATCC 33591 by antimicrobial susceptibility test; format: functional, organism-based; how it was run: as §1
Vero [6] = assay: Cytotoxicity against african green monkey Vero cells at 56.42 uM; format: cell-based; details: chlorocebus sabaeus
Cryptococcus neoformans = assay: […] activity against Cryptococcus neoformans ATCC 90113 by antimicrobial susceptibility test; format: functional, organism-based; how it was run: as §1
Candida albicans = assay: Antifungal activity against Candida albicans B311 ATCC 90028 by antimicrobial susceptibility test; format: functional, organism-based; how it was run: as §1

Q: Which results are given for `COc1ccc([C@@H](CNC(=O)/C=C/c2ccccc2)OC(=O)/C=C/c2ccccc2)cc1OC` [SYNCARPAMIDE]?
A: Activity (Vero [1]): Not Active; IC50 (Plasmodium falciparum [2]): 2040 nM; IC50 (Plasmodium falciparum [3]): 3060 nM

Q: For `COc1c(O)ccc2c1cnc1c3cc4c(cc3ccc21)OCO4` [DECARINE], which Activity (Vero [1]) is on record?
A: Not Active

Q: What about the Activity (Staphylococcus aureus [4]) of the same molecule?
A: Active

Q: What about the IC50 (Plasmodium falciparum [2]) of the same molecule?
A: 1440 nM

Q: And the Activity (Staphylococcus aureus [5])?
A: Active

Q: What about the Activity (Vero [6]) of the same molecule?
A: Active

Q: And the IC50 (Plasmodium falciparum [3])?
A: 880 nM

Q: And the Activity (Cryptococcus neoformans)?
A: Active

Q: Which results are given for `CC(C)(O)[C@@H]1Cc2cc3ccc(=O)oc3cc2O1`?
A: Activity (Staphylococcus aureus [4]): inactive; Activity (Plasmodium falciparum [2]): inactive; Activity (Staphylococcus aureus [5]): inactive; Activity (Plasmodium falciparum [3]): inactive; Activity (Cryptococcus neoformans): inactive; Activity (Candida albicans): inactive
